Compound activity from PubChem.
An excerpt weighted towards active compounds, which were near 1.9% of everything screened.
M4 ag: CHRM4 agonism in calcium assay; activation, % at 3 µM; P08173; AID 624127; CHO-K1 hM4/Gqi5, Fluo-8 calcium fluorescence; vehicle 0%, full acetylcholine response 100%; actives 0.14% (n = 360,000);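 active = activation above the run mean over all test wells plus 3 SD, cut at about 32% in these data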;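 note: peak over basal fluorescence ratio per well then scaled between controls; 0% = DMSO wells and 100% = acetylcholine at EC100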
CHRM5 antagonist: antagonists of human muscarinic M5 receptor (CHRM5); actives 0.59% (n = 360,000); P08912; inhibition, % at 3 µM; AID 624040; CHO-hM5 cells, Fluo-8 calcium fluorescence, ACh EC80;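 active = inhibition above a per-plate cutoff, the mean of that plate's test compounds plus 3 SD, cut at about 27% in these data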;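 note: 0% = acetylcholine EC80 with DMSO and 100% = DMSO without agonist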
Target sequence (P08912 whole entry, looked up): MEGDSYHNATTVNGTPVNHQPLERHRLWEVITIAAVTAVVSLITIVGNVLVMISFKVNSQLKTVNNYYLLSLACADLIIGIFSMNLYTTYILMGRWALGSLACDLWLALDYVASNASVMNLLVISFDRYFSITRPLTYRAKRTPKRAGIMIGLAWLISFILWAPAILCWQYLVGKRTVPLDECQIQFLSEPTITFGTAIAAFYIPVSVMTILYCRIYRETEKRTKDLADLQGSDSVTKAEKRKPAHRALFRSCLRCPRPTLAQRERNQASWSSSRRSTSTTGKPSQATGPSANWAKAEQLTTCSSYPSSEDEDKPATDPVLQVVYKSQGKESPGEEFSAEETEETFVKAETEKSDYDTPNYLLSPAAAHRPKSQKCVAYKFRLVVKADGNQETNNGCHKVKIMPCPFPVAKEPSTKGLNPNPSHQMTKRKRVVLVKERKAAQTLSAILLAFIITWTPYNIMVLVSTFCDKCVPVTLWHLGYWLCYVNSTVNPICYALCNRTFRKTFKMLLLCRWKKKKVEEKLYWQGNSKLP
M4 PAM: potentiates acetylcholine response at human M4 receptor; activation, % at 3 µM; CHO-K1 hM4/Gqi5, Fluo-8 calcium fluorescence, ACh EC20; 0% = ACh EC20, 100% = maximal ACh; AID 624126; P08173; actives 0.4% (n = 360,000);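 active = activation above its plate's cutoff, the mean activation of sample wells plus 3 SD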
CHRM5 PAM: CHRM5 positive allosteric modulation; actives 0.3% (n = 360,000); activation, % at 3 µM; CHO-K1 hM5, Fluo-8 calcium, ACh EC20 PAM; 0% = ACh EC20, 100% = ACh EC100;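 active = activation above the run cutoff, the mean activation of all test compounds plus 3 SD, cut at about 18% in these data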
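Test system: CHO-K1 hM5 cells / Doses: single-point, 3 µM nominal / Times: Post-acetylcholine fluorescence recording 140 s / Technique: Fluo-8 calcium fluorescence / Measure: Max/basal fluorescence ratio as % of EC20–EC100 ACh window / Benchmarks: low control EC20 acetylcholine (0%), high control EC100 acetylcholine (100%) / Replicates: one well per compound, no replicates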
M4 antag: blocks acetylcholine activation of human M4 receptor; P08173; CHO-hM4 cells, ACh EC80, Fluo-8 calcium fluorescence; inhibition, % at 3 µM; actives 0.73% (n = 360,000); AID 624125;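 active = inhibition above its plate's cutoff, the mean inhibition of sample wells plus 3 SD, cut at about 27% in these data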;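 note: 0% = acetylcholine EC80 with DMSO and 100% = DMSO without agonist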
CHRM5 agonist: CHRM5 agonism in calcium assay; P08912; CHO-K1 hM5 cells, Fluo-8 calcium fluorescence; 0% DMSO wells, 100% maximal acetylcholine response; activation, % at 3 µM; actives 0.19% (n = 360,000);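 active = activation above the run's mean over test compounds plus 3 SD, cut at about 23% in these data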;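 note: signal is peak over basal fluorescence ratio across the kinetic read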
* hit, by the source's call.

Screening CCCCCCCCCCCCN1[C@@H](CC(=O)OC)c2cc(F)cc(F)c2S1(=O)=O returned M4 ag 1, CHRM5 antagonist 1, M4 PAM 26*, CHRM5 PAM 6, M4 antag -4 and CHRM5 agonist 1.
CCCCC(CC)CO (stereo not given) was read as M4 ag 1, CHRM5 antagonist 5, M4 PAM 14, CHRM5 PAM 0, M4 antag -13 and CHRM5 agonist 3.
`Cn1cc(CN2CCC(C(=O)NC(c3ccc(F)cc3)c3ccc4ccccc4n3)CC2)c2ccccc21` (stereo not given) gave M4 ag 25, CHRM5 antagonist 6, M4 PAM -12, CHRM5 PAM -5, M4 antag 10 and CHRM5 agonist 1.
Screening Cn1nccc1-c1ccc(C(=O)NCc2ccco2)c2occc12 returned M4 ag 0, CHRM5 antagonist 4, M4 PAM 1, CHRM5 PAM 0, M4 antag -3 and CHRM5 agonist -1.
Screening O=C(Nc1ccc2c(c1)OCO2)c1cc(C2CCCCN2C(=O)c2ccc(Cl)cc2)on1 (stereo not given) returned M4 ag 5, CHRM5 antagonist -9, M4 PAM -1, CHRM5 PAM 0, M4 antag -13 and CHRM5 agonist -1.
For CCCCNC(=O)c1nc(C2CCN(S(=O)(=O)c3ccc(S(C)(=O)=O)cc3)CC2)oc1-c1ccccc1 the results were M4 ag 14, CHRM5 antagonist 30*, M4 PAM -18, CHRM5 PAM -19, M4 antag 11 and CHRM5 agonist -4.
For Cc1cc(C)c(CN2CCN(C(=O)Cn3ccc(N)nc3=O)CC2)c(C)c1 the results were M4 ag 1, CHRM5 antagonist 6, M4 PAM 13, CHRM5 PAM -2, M4 antag -9 and CHRM5 agonist -6.
Screening O=C(C1CC1)n1cc(C(=S)N2CCOCC2)c2ccccc21 returned M4 ag 4, CHRM5 antagonist -8, M4 PAM 21*, CHRM5 PAM 13, M4 antag 1 and CHRM5 agonist -4.
For NC(=O)c1nc(C(=O)N2CCN(c3ccccc3)CC2)c2ccccc2n1 the results were M4 ag 1, CHRM5 antagonist -10, M4 PAM 17, CHRM5 PAM 20*, M4 antag -12 and CHRM5 agonist 3.
`Cc1ccc(F)c(S(=O)(=O)NC(=O)C2(C)CCN2C(=O)Cc2ccsc2)c1` (stereo not given) gave M4 ag 1, CHRM5 antagonist 10, M4 PAM 4, CHRM5 PAM 2, M4 antag -17 and CHRM5 agonist 1.
Screening COc1cccc(N(C(=O)Cn2nnc3ccccc32)C(C(=O)NCc2ccco2)c2cccnc2)c1 (stereo not given) returned M4 ag 1, CHRM5 antagonist -1, M4 PAM 1, CHRM5 PAM 2, M4 antag -4 and CHRM5 agonist 0.
`O=C(Nc1ccccc1)C(=O)Nc1ccc2c(c1)N(C(=O)C1CC1)CCC2` gave M4 ag 7, CHRM5 antagonist -4, M4 PAM 17*, CHRM5 PAM 1, M4 antag -12 and CHRM5 agonist 2.
For CCCCn1cnc2c1c(=O)[nH]c(=O)n2CCCC the results were M4 ag 2, CHRM5 antagonist -2, M4 PAM 6, CHRM5 PAM 19*, M4 antag 6 and CHRM5 agonist -4.
`CCOC(=O)C1=CCN(S(=O)(=O)c2ccc(C)cc2)C1c1cccc(F)c1` (stereo not given) gave M4 ag 0, CHRM5 antagonist 3, M4 PAM -5, CHRM5 PAM -4, M4 antag -2 and CHRM5 agonist -4.
`O=C(NCc1ccc2c(c1)OCO2)c1cc2ccccc2o1` gave M4 ag 0, CHRM5 antagonist 1, M4 PAM 5, CHRM5 PAM 30*, M4 antag 6 and CHRM5 agonist -6.
CCCCNC(=O)C(=O)Nc1ccc2c(c1)N(S(=O)(=O)c1cccs1)CCC2 was read as M4 ag 8, CHRM5 antagonist 0, M4 PAM -4, CHRM5 PAM -5, M4 antag -26 and CHRM5 agonist 0.
Cc1ccc(-n2nc(C)cc2NC(=O)c2ccc(C)s2)cc1 was read as M4 ag 0, CHRM5 antagonist 20, M4 PAM -34, CHRM5 PAM -14, M4 antag 46* and CHRM5 agonist -12.
For NC(=O)c1c(-c2ccc(Cl)cc2Cl)csc1NC(=O)Cc1ccccc1 the results were M4 ag 9, CHRM5 antagonist 38*, M4 PAM -25, CHRM5 PAM -19, M4 antag 3 and CHRM5 agonist 0.
Screening COc1ccc(-c2nc(CS(=O)(=O)CC(=O)NCc3ccc4c(c3)OCO4)c(C)o2)cc1 returned M4 ag 0, CHRM5 antagonist -27, M4 PAM 12, CHRM5 PAM 26*, M4 antag -11 and CHRM5 agonist -2.
For CC1=C(C(=O)N2CCOCC2)CC(CC(=O)NC2CCCC2)C(=O)N1CCCN1CCCC1=O (stereo not given) the results were M4 ag 1, CHRM5 antagonist 9, M4 PAM 5, CHRM5 PAM 2, M4 antag -3 and CHRM5 agonist 0.
For CO/N=C/c1ccc(N2CCN(C(=O)c3ccc(F)cc3)CC2)c([N+](=O)[O-])c1 the results were M4 ag 24, CHRM5 antagonist 7, M4 PAM 57*, CHRM5 PAM -11, M4 antag 56* and CHRM5 agonist 10.
`CC(Oc1ccc2c(-c3ccccc3)cc(=O)oc2c1)C(=O)N1CCOCC1` (stereo not given) gave M4 ag 2, CHRM5 antagonist 10, M4 PAM -3, CHRM5 PAM -6, M4 antag 8 and CHRM5 agonist 1.
For C[N+]1(CC#CC(O)(c2ccccc2)c2ccccc2)CCCC1 the results were M4 ag 0, CHRM5 antagonist 99*, M4 PAM -18, CHRM5 PAM -18, M4 antag 99* and CHRM5 agonist -8.
For Cc1c(CC(=O)O)c(=O)oc2c(C)c3occ(-c4ccccc4)c3cc12 the results were M4 ag -1, CHRM5 antagonist 13, M4 PAM -16, CHRM5 PAM -1, M4 antag 46* and CHRM5 agonist -6.
For CCOC(=O)CC(NC(=O)c1ccco1)c1ccc(OC)cc1 (stereo not given) the results were M4 ag 0, CHRM5 antagonist -2, M4 PAM 6, CHRM5 PAM 21*, M4 antag -7 and CHRM5 agonist -4.
`CCc1ccc(/C=C2\SC(=S)N(CCCC(=O)N3CCN(C)CC3)C2=O)cc1` gave M4 ag 7, CHRM5 antagonist 12, M4 PAM -4, CHRM5 PAM -11, M4 antag 6 and CHRM5 agonist 1.
